Assays:
[1] = folding enthalpy; higher = less favourable; fluorescence melt of hairpins on a sequencing array, two-state fit; settings: sodium 0.088 M
Procedure, shortened: (§1)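 On a sequenced MiSeq flow cell, library hairpins with annealed Cy3 and quencher oligos were imaged for Cy3 fluorescence in 2.5 °C steps up to 60 °C, in 50 mM Na-HEPES pH 8.0, 25 mM NaCl. Normalisation used pre-quench Cy3 and control constructs. Bootstrapped two-state fits gave melting temperature and folding enthalpy, combined by inverse variance across four replicates and with fitted temperatures raised by 9.35 °C to match UV melts.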

[2] = melting temperature; fluorescence melt of hairpins on a sequencing array, two-state fit, raised by 9.35 °C to match UV melts; settings: sodium 0.088 M
Procedure, shortened: as §1

| Sequence | folding enthalpy [1] [kcal/mol] | Tm [2] [°C] |
| --- | --- | --- |
| GTTGTACGAAAGTAAAAC (((.(((....))).))) | -26.7 | 38.8 |
| GTTGTAGGAAACTACAAC (((((((....))))))) | -40.5 | 56.1 |
| GTTGTAGGAAACTATGAC ((..(((....)))..)) | -14.1 | 26.6 |
| GTTGTCCGAAAGGAAAAC (((.(((....))).))) | -26.9 | 44.9 |
| GTTGTCCGAAAGGAGAAC (((.(((....))).))) | -28.5 | 51.2 |
| GTTGTCGAAAGACCAAAC ((((((....)))..))) | -10.6 | 26 |
| GTTGTCGAAAGACCAAC ((((((....))).))) | -20.4 | 38 |
| GTTGTCGAAAGACGAAC ((((((....))).))) | -17.9 | 39.8 |
| GTTGTCGAAAGACGGAAC ((((((....)))..))) | -10.3 | 31.3 |
| GTTGTCGCGAAAGCGAAC (((..(((....)))))) | -15.7 | 56.9 |
| GTTGTCGGAAACGGTAAC (((..((....))..))) | -21.9 | 33.1 |
| GTTGTGAAAACAAC (((((....))))) | -29.6 | 50.5 |
| GTTGTGCGAAAGCAAAC (((.(((....)))))) | -16.5 | 46.8 |
| GTTGTGCGAAAGCAGAAC (((.(((....))).))) | -30.9 | 54.1 |
| GTTGTGGGAAACTACAAC (((((.(....).))))) | -36.1 | 46.3 |
| GTTGTTCGAAAGAAAAAC (((.(((....))).))) | -29.1 | 34.9 |
| GTTGTTGGAAACAACGAC ((.((((....)))).)) | -18.6 | 55.9 |
| GTTTAACCGAAAGGTAAC (((..(((....)))))) | -10.4 | 29.7 |
| GTTTAAGGAAACTTAAGC (.(((((....))))).) | -13.9 | 32.4 |
| GTTTAAGGAAACTTGAAC (((.(((....))).))) | -18.5 | 35 |
| GTTTACCGAAAGGTCAAC (((.(((....))).))) | -24.8 | 39.1 |
| GTTTACGGAAACGTAAAC (((((((....))))))) | -41.1 | 57.5 |
| GTTTACGGAAACGTAGAC ((.((((....)))).)) | -24.7 | 40.3 |

| Sequence | folding enthalpy [1] [kcal/mol] | Tm [2] [°C] |
| --- | --- | --- |
| GTTTAGCGAAAGCTAAC (((.(((....)))))) | -11.7 | 44.1 |
| GTTTAGCGAAAGCTTAAC (((.(((....))).))) | -22.1 | 44.1 |
| GTTTAGGAAACTAAAC ((((((....)))))) | -30.6 | 44.7 |
| GTTTAGGGAAACCTGAAC (((.(((....))).))) | -34.8 | 38.5 |
| GTTTAGGGAAACTTGAAC (((.(.(....).).))) | -13 | 34.1 |
| GTTTAGTCGAAAGACAAC (((..(((....)))))) | -10.8 | 27.4 |
| GTTTATGCGAAAGCAAAC (((..(((....)))))) | -8.45 | 28.1 |
| GTTTCAGAAATGAAAC ((((((....)))))) | -27.3 | 47.2 |
| GTTTCAGGAAACTGAAAC (((((((....))))))) | -45 | 55.3 |
| GTTTCAGGAAACTGAAGC (.(((((....))))).) | -22.2 | 38.9 |
| GTTTCAGGAAACTGAGAC ((.((((....)))).)) | -24.9 | 37.3 |
| GTTTCCCCGAAAGGGAAC (((..(((....)))))) | -13.7 | 38.5 |
| GTTTCCCGAAAGGGGAAC (((.(((....))).))) | -36.2 | 56.1 |
| GTTTCCGAAAGGAATAAC ((((((....)))..))) | -12 | 30.2 |
| GTTTCCGAAAGGAGCAAC ((((((....)))..))) | -11.8 | 26.8 |
| GTTTCCGAAAGGATAAAC ((((((....)))..))) | -15.8 | 29.7 |
| GTTTCCGAAAGGATCAAC ((((((....)))..))) | -11.2 | 22.4 |
| GTTTCCGAAAGGATGAAC ((((((....)))..))) | -8.12 | 25.8 |
| GTTTCCGGAAACGGAGAC ((.((((....)))).)) | -20.2 | 47.6 |
| GTTTCCGGAAACGGGAAC (((.(((....))).))) | -28.2 | 54 |
| GTTTCGAAAGAAAC (((((....))))) | -29.1 | 53.6 |
| GTTTCTCGAAAGAGCAAC (((.(((....))).))) | -23.6 | 36.4 |
| GTTTCTGAAAAGAAAC ((((((....)))))) | -37 | 50.2 |

| Sequence | folding enthalpy [1] [kcal/mol] | Tm [2] [°C] |
| --- | --- | --- |
| GTTTGAGCGAAAGCTAAC (((..(((....)))))) | -10.5 | 31.1 |
| GTTTGAGGAAACTCAAAC (((((((....))))))) | -36.8 | 55.8 |
| GTTTGCGAAAGCATAAAC ((((((....)))..))) | -13 | 31.5 |
| GTTTGCGGAAACGTAAGC (.((.((....)).)).) | -22 | 33 |
| GTTTGCGGAAACGTGAAC (((..((....))..))) | -30.7 | 41.2 |
| GTTTGGACGAAAGTCAAC (((..(((....)))))) | -12.7 | 34.7 |
| GTTTGGGGAAACCTGAAC (((..((....))..))) | -16 | 32 |
| GTTTGGGGAAACTCAAGC (.(((.(....).))).) | -12.2 | 27.1 |
| GTTTGTGGAAACATAAAC ((((.((....)).)))) | -22.8 | 39.6 |
| GTTTGTGGAAACATGAAC (((..((....))..))) | -21.9 | 31.6 |
| GTTTTACGAAAGTAAAC (((.(((....)))))) | -17.4 | 38.7 |
| GTTTTAGCGAAAGCTAAC (((..(((....)))))) | -13.2 | 33 |
| GTTTTCACGAAAGTGAAC (((..(((....)))))) | -10.3 | 35.4 |
| GTTTTCCGAAAGGACAAC (((.(((....))).))) | -25.8 | 41.7 |
| GTTTTCCGAAAGGAGAAC (((.(((....))).))) | -30.4 | 47.1 |
| GTTTTGGGAAACCAAAGC (.(((((....))))).) | -29.8 | 41 |
| GTTTTGGGAAACCAAGAC ((.((((....)))).)) | -24.6 | 39 |
| GTTTTGGGAAACTAAAAC (((((.(....).))))) | -24.3 | 36.6 |
| GTTTTGTCGAAAGACAAC (((..(((....)))))) | -12.8 | 37.5 |
| GTTTTTCGAAAGAACAAC (((.(((....))).))) | -17.8 | 34.3 |
| GTTTTTGAAAAAAAAC ((((((....)))))) | -27.3 | 43.3 |
| GTTTTTGGAAACAAAAGC (.(((((....))))).) | -29.6 | 35.6 |

Source: the array DNA melting data of Ke et al. (doi:10.1101/2024.01.08.574731)
